PGC1a acetyl inh: inhibitors of PGC1a acetylation signal, primary screen, cell-based, U2OS, AlphaScreen, inhibitor mode | AlphaScreen anti-acetyl-lysine; with virally co-expressed GCN5 acetyltransferase | hit rate 0.17% among 350,000 | AID 651687, 2012 | inhibition, % at 15.6 µM;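 active = every replicate shows inhibition of at least 40%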
C2C12 statin: suppressors of statin myotoxicity in C2C12 myotubes, primary screen, cell-based, single point, plate reader | rescue of ATP level, % at 7.49 µM | hit rate 0.78% among 330,000 | C2C12 myotubes + simvastatin, ATP luminescence, 48 h; scaled: DMSO 0, geranylgeraniol control 100 | AID 602340, 2012;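 active = mean ATP rescue above about 67%, or every replicate alone reaching that limit, limit read from the data, passing the limit was not always enough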;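 note: myotubes were challenged with 10 µM simvastatin during compound exposure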
rRNA inh HTS: reduced GFP signal of wild-type E. coli, primary screen, bacterial rRNA inhibitor project, GFP/RFP fluorescence, OD600, single point. E. coli WT GFP vs humanized-ribosome RFP mutants, 24 h; active compounds read low; DMSO median 0, no signal -100. GFP signal change (wild-type ribosome), % (test concentration not listed). AID 720706, 2013. hit rate 1.6% among 350,000;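 active = significant combined selectivity score with lowered wild-type GFP, culture density cut under 30%, mutant RFP and density less affected; inactive = any of these conditions unmet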
Cneo AK release: Cryptococcus neoformans cell lysis inducers, primary screen, AK release luminescence, single concentration; C. neoformans lysis, adenylate kinase release luminescence, 4 h; normalised: neutral wells 0, clomiphene wells 100; lysis activity, % at 15 µM; hit rate 0.2% among 360,000; AID 651654, 2012;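 active = mean lysis activity across replicates of at least 80%, whatever share of replicates individually reach that level; inactive = mean lysis activity below 80%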
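Assay system: log-phase C. neoformans yeast / Quantity: yeast cell density of 5 × 10^6 cells/mL / Medium: fresh YPD growth medium / Compound: single dose / Timing: static 4 h at 37 °C with compound, 1 h detection / Measured by: adenylate kinase release luminescence / Read-out: lysis from increased AK signal / Benchmarks: Clomiphene as positive lysis control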
S100A4 inh HTS: inhibitors of S100A4-myosin IIA peptide binding, primary screen, biochemical, fluorescence polarization, TAMRA-MyoIIA peptide; inhibition, % at 10.7 µM; hit rate 0.14% among 360,000;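 active = mean inhibition of at least 70% across replicates, with every replicate also reaching that level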
Target sequence (P26447 whole entry, looked up): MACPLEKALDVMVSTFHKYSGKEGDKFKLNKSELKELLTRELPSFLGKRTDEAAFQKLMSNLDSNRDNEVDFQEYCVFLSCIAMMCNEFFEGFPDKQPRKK
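Material: human S100A4 monomer with TAMRA-labelled myosin IIA peptide; buffer or medium: HEPES pH 7.2 with CaCl2, KCl, NaCl, DTT, Triton; compound dosing: one concentration per compound; schedule: 5 min incubation before reading; benchmarks: neutral control DMSO, positive control TFP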
SIRT5 block: SIRT5 desuccinylase inhibitors, primary screen, biochemical, fluorescence imaging, single point, set 5; hit rate 1.1% among 330,000; inhibition, % at 15 µM; NAD-dependent protein deacylase sirtuin-5, mitochondrial (Homo sapiens), Q9NXA8; Purified SirT5, succinyl-peptide AMC, trypsin-coupled fluorescence; in the data active = inhibition above about 15%
Target sequence (Q9NXA8 whole entry, looked up): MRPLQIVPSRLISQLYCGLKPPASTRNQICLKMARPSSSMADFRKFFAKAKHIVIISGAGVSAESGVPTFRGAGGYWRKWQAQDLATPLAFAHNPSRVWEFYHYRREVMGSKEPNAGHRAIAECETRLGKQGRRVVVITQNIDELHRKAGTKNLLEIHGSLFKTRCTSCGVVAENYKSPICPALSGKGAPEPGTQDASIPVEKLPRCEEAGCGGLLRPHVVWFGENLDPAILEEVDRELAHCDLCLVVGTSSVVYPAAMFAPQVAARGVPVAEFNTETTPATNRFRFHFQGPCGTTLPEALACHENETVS
Hits are given with their value; 0 = inactive; ? = inconclusive; - = not tested or not shown. Compounds with a hit are over-represented: about 3% of the library has one in this group of screens.

SMILES	PGC1a acetyl inh	C2C12 statin	rRNA inh HTS	Cneo AK release	S100A4 inh HTS	SIRT5 block
O=C(COC(=O)/C=C/c1ccc(OC(F)F)cc1)NC1CCCCCCC1	-	0	0	-	0	0
COc1cccc(C(=O)Oc2cc3c4c(c2)C(C)=CC(C)(C)N4C(=O)C3=O)c1	0	0	-20	0	0	0
Cc1csc(N/N=C/c2ccccn2)n1	0	0	-31.6	-	0	0
CCOc1ccc(NC(=O)CN(C)C(=O)c2sc3ccccc3c2Cl)cc1OCC	-	0	-29.4	0	0	0
COc1cccc(NC(=O)N(C)C[C@H]2Oc3ncc(C#Cc4ccccc4)cc3C(=O)N([C@H](C)CO)C[C@@H]2C)c1	0	0	0	0	0	0
Cc1ccc(NS(=O)(=O)c2ccc3c(c2)NC(=O)CCS3)c(C)c1	0	0	-33	0	0	0
CCC1NC(=S)N(C2CCCCC2)C1=O (stereo not drawn)	55.4	0	-	0	-	-
O=C(NNC(=O)C12CC3CC(CC(C3)C1)C2)c1cnccn1	0	-	-	0	-	-
COc1ccccc1-c1cn(CC[C@H]2CC[C@@H](NC(=O)c3ccccc3F)[C@@H](CO)O2)nn1	0	0	0	0	0	0
CC(C)NC(=O)N(C)C[C@@H]1Oc2c(NC(=O)Nc3cccc4ccccc34)cccc2C(=O)N([C@H](C)CO)C[C@H]1C	0	0	0	0	101	0
O=C1N[C@H](c2ccccc2)COCc2cn(nn2)CC[C@H]1Cc1ccc(Cl)cc1	-	-	0	-	-	-
O=c1c(O)c(-c2ccccc2)oc2cc(O)cc(O)c12	0	0	-	0	0	-
CC(C)(C)N(Cc1ccccc1)C(=O)COC(=O)Cn1[nH]c(=O)c2ccccc2c1=O	0	0	0	0	0	-
COc1ccccc1NC(=O)C[C@H]1CC[C@H]2[C@@H](COc3ccc(NC(C)=O)cc3C(=O)N2C)O1	0	-	0	-	0	0
COCC(=O)N1C[C@H](C)[C@H](OC)CN(C)C(=O)c2ccc(NC(=O)Nc3cccc(F)c3)cc2OC[C@@H]1C	0	0	0	-	-	-
CC(=O)N1CC[C@@H]2[C@H](CO)Nc3ccc(C#Cc4cccnc4)cc3[C@@H]21	0	0	0	0	0	18
Cc1ccc2nc(SCC(=O)N/N=C/c3ccco3)cc(C)c2c1	-	-	0	-	0	0
COc1ccc(C(=O)C2CCCN(C(=O)c3noc4c3CCCC4)C2)cc1F (stereo not drawn)	0	0	-25.3	0	0	0
O=C(NCC1CCOCC1)c1cc(COc2cccc(C(F)(F)F)c2)on1	0	0	0	0	0	0
COc1cccc(NC(=O)N2CC(=O)N3[C@H](C2)[C@@H](c2ccc(C#CCC4CCCC4)cc2)[C@@H]3CO)c1	0	-	0	-	0	21
CCCCCCC(=O)N1CCN(c2cc3c(cc2F)c(=O)c(C(=O)O)cn3CC)CC1	0	153	-	0	-	-
COCC#Cc1ccc2c(c1)O[C@@H](CN(C)CC1CCCC1)[C@H](C)CN([C@@H](C)CO)S2(=O)=O	0	0	0	0	0	24
CCC(C)n1c(=S)[nH]c2c(sc3ccc([N+](=O)[O-])cc32)c1=O (stereo not drawn)	-	-	-32.5	0	0	0
O=S(=O)(c1ccccc1)N1CC2(C1)[C@@H](c1ccccc1)[C@@H](CO)N2CC1CCOCC1	0	-	0	-	0	0
O=C(O)c1ccc(Nc2nc(-c3ccccc3)nc3ccccc23)cc1	0	0	0	0	0	39
SMILES	PGC1a acetyl inh	C2C12 statin	rRNA inh HTS	Cneo AK release	S100A4 inh HTS	SIRT5 block
C[C@H]1CN([C@@H](C)CO)C(=O)Cc2cc(NC(=O)CCCCCC(=O)Nc3ccccc3N)ccc2O[C@@H]1CN(C)Cc1ccc(C(F)(F)F)cc1	0	?	0	0	0	-
CCC1=C(c2ccc(C)cc2)S(=O)(=O)N=C1N1CCC(C(=O)NCCCN2CCCCC2C)CC1 (stereo not drawn)	0	115.4	0	0	0	0
COC(=O)c1sc(-c2ccccc2)cc1NC(=O)C1CC1	0	-	-27	-	0	0
COCC(=O)Nc1ccc2c(c1)OC[C@@H](C)N(C(=O)Cc1cccnc1)C[C@H](C)[C@@H](OC)CN(C)C2=O	0	0	0	92	0	0
CC(C)[C@@H](C)NC(=O)N(C)C[C@@H]1OCc2ccccc2-c2c(n(C)c3ccccc23)C(=O)N([C@@H](C)CO)C[C@@H]1C	0	0	0	0	0	19.0
C[C@H]1CN([C@@H](C)CO)C(=O)c2cc(-c3ccc(C#N)cc3)cnc2O[C@H]1CN(C)Cc1cncnc1	0	0	0	-	-	-
CC1CCC(C(C)C)C(OC(=O)Cn2c(-c3ccc(F)cc3)[n+](C)c3ccccc32)C1 (stereo not drawn)	-	-	0	0	0	0
c1ccc(-n2c(SCc3nc(-c4cccs4)no3)nnc2-c2ccco2)cc1	0	-	-22	-	0	0
COc1cccc(NC(=O)C(=O)N/N=C/c2cc(C)n(-c3ccc(Cl)c(Cl)c3)c2C)c1	0	0	-18	0	0	0
CCOC(=O)CC(=O)Nc1cc(Cl)ccc1O	0	84.2	-	0	-	-
O=C(O)c1ccc(N/N=C/c2ccc(-c3ccc(Br)cc3)o2)cc1	-	72	0	0	0	0
Cc1ccc(S(=O)(=O)N(Cc2cccnc2)Cc2cc3ccccc3[nH]c2=O)cc1	0	0	0	0	0	0
Oc1c(Cl)cc(Cl)cc1C=Nc1ccc(N2CCOCC2)cc1	0	0	0	0	0	0
COc1cnc(-c2ccccn2)nc1Oc1cccc(Cl)c1	0	0	-	0	-	-
CC(=O)Nc1ccc2c(c1)C(=O)N(C)[C@H]1CC[C@@H](CC(=O)NCc3ccccc3)O[C@@H]1CO2	0	0	0	0	0	0
C[C@@H]1CN([C@H](C)CO)C(=O)c2cccc(NC(=O)c3ccc(-c4nccs4)cc3)c2O[C@@H]1CN(C)Cc1ccc(Oc2ccccc2)cc1	0	0	0	0	0	20.6
COc1ccccc1-c1ccc2c(c1)O[C@@H](CN(C)C)[C@@H](C)CN([C@@H](C)CO)S2(=O)=O	0	0	0	0	0	0

Screening results (PubChem)
